Eleven molecules from ChEMBL document CHEMBL1275291, “Design, synthesis and in vitro evaluation of antitubercular and antimicrobial activity of some novel pyranopyrimidines” (2010) can be followed below.

Holding throughout (assay type): functional
The subject of one test is Pseudomonas aeruginosa. Kind of test: Antimicrobial activity against Pseudomonas aeruginosa MTCC 441 after 24 hrs by serial dilution method. The following applies: MTCC 441, 24 h.
Another test concerns Escherichia coli. Kind of test: Antimicrobial activity against Escherichia coli ATCC 25922 after 24 hrs by serial dilution method. The following applies: ATCC 25922, 24 h.
For the next test, the system named is Aspergillus niger. Kind of test: Antimicrobial activity against Aspergillus niger MTCC 282 after 24 hrs by serial dilution method.
The subject of another test is Staphylococcus aureus. The experiment in a line: Antimicrobial activity against Staphylococcus aureus ATCC 25923 after 24 hrs by serial dilution method. The following applies: ATCC 25923, 24 h.
Test [1] deals with Mycobacterium tuberculosis. The experiment in a line: Antitubercular activity against Mycobacterium tuberculosis H37Rv ATCC 27294 by agar microdilution method. The procedure, abridged:
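Twofold dilutions in Middlebrook 7H10 agar with OADC supplement, 3 mL per well in 24-well plates, in duplicate. Final concentrations 1000, 500, 250, 125 and 62.5. Known CFU of H37Rv culture dispensed on top of agar in a negative-pressure biosafety hood. Incubated at 37 °C in a CO2 incubator. MIC read as the lowest concentration completely inhibiting growth and colony formation.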

The subject of a further test is Streptococcus pyogenes. The experiment in a line: Antimicrobial activity against Streptococcus pyogenes MTCC 443 after 24 hrs by serial dilution method. The following applies: MTCC 443, 24 h.

What is called MIC is the smallest concentration in the dilution series that meets the test's criterion for growth inhibition. A higher MIC goes with a need for much substance.

Values after ≈ are worked out from the molar mass of the structure shown.

For the molecule `COc1ccc(C2C(C#N)=C(N)Oc3c2ccc2ccccc32)cc1` (stereo not given), the minimal inhibitory concentration (MIC) against Pseudomonas aeruginosa was 1000 µg/mL (≈ 3050 µM); with Escherichia coli, 500 µg/mL (≈ 1520 µM); in the test on Aspergillus niger (MTCC 282, 24 h) it was 500 µg/mL (≈ 1520 µM); with Staphylococcus aureus, 500 µg/mL (≈ 1520 µM); in test [1], 1000 µg/mL (≈ 3050 µM); with Streptococcus pyogenes, 500 µg/mL (≈ 1520 µM).
Consider `CO[C@H]1/C=C/O[C@@]2(C)Oc3c(C)c(O)c4c(O)c(c(/C=N/N5CCN(C)CC5)c(O)c4c3C2=O)NC(=O)/C(C)=C\C=C\[C@H](C)[C@H](O)[C@@H](C)[C@@H](O)[C@@H](C)[C@H](OC(C)=O)[C@@H]1C` [RIFAMPIN], for which it took 40 µg/mL (≈ 48.6 µM) to inhibit growth in test [1] (MIC).
In the case of `COc1ccc(C2c3ccc4cccnc4c3Oc3[nH]c(=O)nc(N)c32)cc1` (stereo not given), the MIC turned out to be 125 µg/mL (≈ 336 µM) in the test with Pseudomonas aeruginosa; 125 µg/mL (≈ 336 µM) against Escherichia coli; 250 µg/mL (≈ 671 µM) with Aspergillus niger (MTCC 282, 24 h); 62.5 µg/mL (≈ 168 µM) against Staphylococcus aureus; 125 µg/mL (≈ 336 µM) in the test with Streptococcus pyogenes.
For NYSTATIN, 100 µg/mL was the least that counted as inhibitory against Aspergillus niger (MIC).
On to `COc1ccc(C2C(C#N)=C(N)Oc3c2ccc2cccnc32)cc1` (stereo not given), for which the minimum inhibitory concentration (MIC) is 250 µg/mL (≈ 759 µM) against Pseudomonas aeruginosa; 250 µg/mL (≈ 759 µM) in the test with Escherichia coli; 500 µg/mL (≈ 1520 µM) in the test with Aspergillus niger (MTCC 282, 24 h); 125 µg/mL (≈ 380 µM) against Staphylococcus aureus; 250 µg/mL (≈ 759 µM) in test [1]; 125 µg/mL (≈ 380 µM) against Streptococcus pyogenes.
As to `O=C(O)c1cn(C2CC2)c2cc(N3CCNCC3)c(F)cc2c1=O` [CIPROFLOXACIN], the MIC against Escherichia coli worked out at 25 µg/mL (≈ 75.4 µM); against Staphylococcus aureus it was 50 µg/mL (≈ 151 µM); in the test on Streptococcus pyogenes, 50 µg/mL (≈ 151 µM).
For `CC1(C)S[C@@H]2[C@H](NC(=O)[C@H](N)c3ccccc3)C(=O)N2[C@H]1C(=O)O` [AMPICILLIN], the MIC against Pseudomonas aeruginosa was 100 µg/mL (≈ 286 µM); against Escherichia coli, 100 µg/mL (≈ 286 µM); against Staphylococcus aureus, 100 µg/mL (≈ 286 µM); against Streptococcus pyogenes it was 250 µg/mL (≈ 715 µM).
In the test with Aspergillus niger (MTCC 282, 24 h), `COC1=CC(=O)C[C@@H](C)[C@]12Oc1c(Cl)c(OC)cc(OC)c1C2=O` [GRISEOFULVIN] had a minimal inhibitory concentration (MIC) of 100 µg/mL (≈ 283 µM).
For the molecule `COc1ccc(C2C(C#N)=C(N)Oc3ccc4ccccc4c32)cc1` (stereo not given), the MIC against Pseudomonas aeruginosa is 500 µg/mL (≈ 1520 µM); against Escherichia coli, 150 µg/mL (≈ 457 µM); against Aspergillus niger (MTCC 282, 24 h), 1000 µg/mL (≈ 3050 µM); in the test with Staphylococcus aureus, 250 µg/mL (≈ 761 µM); in test [1] it was 1000 µg/mL (≈ 3050 µM); against Streptococcus pyogenes, 250 µg/mL (≈ 761 µM).
In the case of `COc1ccc(C2C(C#N)=C(N)Oc3ccccc32)cc1` (stereo not given), the minimal inhibitory concentration (MIC) worked out at 500 µg/mL (≈ 1800 µM) against Pseudomonas aeruginosa; 500 µg/mL (≈ 1800 µM) against Escherichia coli; 1000 µg/mL (≈ 3590 µM) against Aspergillus niger (MTCC 282, 24 h); 250 µg/mL (≈ 898 µM) in the test on Staphylococcus aureus; 500 µg/mL (≈ 1800 µM) in test [1]; 250 µg/mL (≈ 898 µM) with Streptococcus pyogenes.
As for `COc1ccc(C2C(C#N)=C(N)Oc3cc(O)ccc32)cc1` (stereo not given), the minimum inhibitory concentration (MIC) in the test on Pseudomonas aeruginosa was found to be 250 µg/mL (≈ 849 µM); against Escherichia coli, 250 µg/mL (≈ 849 µM); with Aspergillus niger (MTCC 282, 24 h) it was 500 µg/mL (≈ 1700 µM); with Staphylococcus aureus it was 125 µg/mL (≈ 425 µM); in test [1], 250 µg/mL (≈ 849 µM); in the test with Streptococcus pyogenes, 125 µg/mL (≈ 425 µM).
